The source made the active and inactive calls. No cut-off for these calls is given here.
Tests used:
[1] = In-vitro anti-inflammatory activity assessed as inhibition of heat-induced albumin (unknown origin) denaturation
[2] = test system: Erythrocyte; assay: Anti-inflammatory activity in human erythrocytes assessed as inhibition of heat-induced hemolysis; type: functional, cell-based
[3] = test system: Erythrocyte; assay: Anti-inflammatory activity in human erythrocytes assessed as inhibition of hypotonicity-induced hemolysis at 10 to 100 ug/ml relative to control; type: functional, cell-based
[4] = target: T1, Prostaglandin G/H synthase 1 (Ovis aries, UniProt P05979); assay: Inhibition of ovine COX1 using arachidonic acid as substrate preincubated for 10 mins followed by substrate addition and measured after 2 mins by ELISA
T1 sequence (P05979 whole entry): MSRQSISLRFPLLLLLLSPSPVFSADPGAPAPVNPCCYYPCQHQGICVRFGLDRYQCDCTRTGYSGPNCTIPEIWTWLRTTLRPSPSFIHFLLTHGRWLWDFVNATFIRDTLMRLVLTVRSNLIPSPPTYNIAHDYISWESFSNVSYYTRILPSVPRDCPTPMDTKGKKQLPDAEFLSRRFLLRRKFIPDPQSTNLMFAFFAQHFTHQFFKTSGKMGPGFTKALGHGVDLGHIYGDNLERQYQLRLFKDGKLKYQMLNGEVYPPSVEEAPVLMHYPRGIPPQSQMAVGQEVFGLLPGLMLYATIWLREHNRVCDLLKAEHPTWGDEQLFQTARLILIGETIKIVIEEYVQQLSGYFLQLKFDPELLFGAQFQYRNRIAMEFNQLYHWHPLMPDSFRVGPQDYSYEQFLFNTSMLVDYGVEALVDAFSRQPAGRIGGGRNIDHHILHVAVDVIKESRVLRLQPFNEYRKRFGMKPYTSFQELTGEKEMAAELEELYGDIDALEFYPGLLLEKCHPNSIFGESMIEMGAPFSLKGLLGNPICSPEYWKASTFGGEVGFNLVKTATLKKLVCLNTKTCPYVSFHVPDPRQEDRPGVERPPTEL
Outline: (§1)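 The enzyme, heme and test compound (dissolved in DMSO) were preincubated for 10 min at 37 °C in 0.1 M Tris-HCl, pH 8, with 5 mM EDTA and 2 mM phenol. Arachidonic acid was added to 100 µM final. The reaction was stopped after 2 min with 1 M HCl, then reduced with saturated SnCl2 for 5 min at RT. PGF2α was quantified by EIA (18 h RT, Ellman's reagent 60 min, 410 nm).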

[5] = target: T2, Prostaglandin G/H synthase 2 (Ovis aries, UniProt P79208); assay: Inhibition of ovine COX2 using arachidonic acid as substrate preincubated for 10 mins followed by substrate addition and measured after 2 mins by ELISA; outline: as §1
T2 sequence (P79208 whole entry): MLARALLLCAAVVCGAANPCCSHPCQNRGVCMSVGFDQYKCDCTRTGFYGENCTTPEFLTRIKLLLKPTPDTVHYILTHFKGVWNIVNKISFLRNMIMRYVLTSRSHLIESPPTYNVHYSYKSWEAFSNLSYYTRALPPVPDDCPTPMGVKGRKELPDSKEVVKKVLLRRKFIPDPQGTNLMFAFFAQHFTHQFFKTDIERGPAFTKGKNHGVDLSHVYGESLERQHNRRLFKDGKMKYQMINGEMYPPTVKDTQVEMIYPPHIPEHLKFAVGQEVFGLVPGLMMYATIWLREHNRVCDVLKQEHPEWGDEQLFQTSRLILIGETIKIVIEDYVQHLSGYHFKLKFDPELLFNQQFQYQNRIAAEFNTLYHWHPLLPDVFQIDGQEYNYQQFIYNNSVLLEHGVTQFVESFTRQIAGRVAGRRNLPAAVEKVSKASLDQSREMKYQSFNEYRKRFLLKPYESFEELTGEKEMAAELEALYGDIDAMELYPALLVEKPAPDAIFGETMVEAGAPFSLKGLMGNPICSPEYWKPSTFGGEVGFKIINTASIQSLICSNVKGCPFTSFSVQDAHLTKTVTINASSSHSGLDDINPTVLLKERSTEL

[6] = In-vitro anti-inflammatory activity assessed as inhibition of heat-induced albumin (unknown origin) denaturation at 100 ug/ml
[7] = test system: Erythrocyte; assay: Anti-inflammatory activity in human erythrocytes assessed as inhibition of heat-induced hemolysis at 10 ug/ml relative to control; type: functional
[8] = test system: Erythrocyte; assay: Anti-inflammatory activity in human erythrocytes assessed as inhibition of heat-induced hemolysis at 25 ug/ml relative to control; type: functional
[9] = test system: Erythrocyte; assay: Anti-inflammatory activity in human erythrocytes assessed as inhibition of heat-induced hemolysis at 50 ug/ml relative to control; type: functional
[10] = test system: Erythrocyte; assay: Anti-inflammatory activity in human erythrocytes assessed as inhibition of heat-induced hemolysis at 100 ug/ml relative to control; type: functional
[11] = test system: Erythrocyte; assay: Anti-inflammatory activity in human erythrocytes assessed as inhibition of hypotonicity-induced hemolysis at 10 ug/ml relative to control; type: functional
[12] = test system: Erythrocyte; assay: Anti-inflammatory activity in human erythrocytes assessed as inhibition of hypotonicity-induced hemolysis at 25 ug/ml relative to control; type: functional
[13] = test system: Erythrocyte; assay: Anti-inflammatory activity in human erythrocytes assessed as inhibition of hypotonicity-induced hemolysis at 50 ug/ml relative to control; type: functional
[14] = test system: Erythrocyte; assay: Anti-inflammatory activity in human erythrocytes assessed as inhibition of hypotonicity-induced hemolysis at 100 ug/ml relative to control; type: functional
[15] = test system: Rattus norvegicus; assay: Anti-inflammatory activity Wistar rat assessed as inhibition of carrageenan-induced paw edema at 25 to 50 mg/kg pretreated 30 mins prior to carrageenan-induction and measured after 0.5 to 24 hrs by plethysmography; type: functional, organism-based; details: TDE = time-dependent effect
Outline: (§2)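 Male Wistar rats, 4–6 weeks old and weighing 150–200 g, were housed four per cage at 22–24 °C with standard food and water.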

[16] = test system: Rattus norvegicus; assay: Anti-inflammatory activity Wistar rat assessed as inhibition of carrageenan-induced paw edema at 25 to 50 mg/kg pretreated 30 mins prior to carrageenan-induction and measured after 24 hrs by plethysmography; type: functional; outline: as §2
[17] = test system: Rattus norvegicus; assay: Anti-inflammatory activity Wistar rat assessed as reduction in TNF-alpha production at 25 mg/kg, ip pretreated 30 mins prior to carrageenan-induction and measured after 24 hrs post induction by immunoassay; type: functional, organism-based; outline: as §2
[18] = test system: Rattus norvegicus; assay: Anti-inflammatory activity Wistar rat assessed as reduction in IL-6 production at 25 mg/kg, ip pretreated 30 mins prior to carrageenan-induction and measured after 24 hrs post induction by immunoassay; type: functional, organism-based; outline: as §2
[19] = test system: Rattus norvegicus; assay: Anti-inflammatory activity Wistar rat assessed as reduction in IL-1beta production at 25 mg/kg, ip pretreated 30 mins prior to carrageenan-induction and measured after 24 hrs post induction by immunoassay; type: functional, organism-based; outline: as §2
[20] = test system: Rattus norvegicus; assay: Analgesic activity in Wistar rat assessed as reduction in acetic acid-induced abnormal writhing administered intraperitoneally 1 hr prior to acetic acid induction relative to control; type: functional; set-up: scale not given: the % may be the effect or the level left; outline: as §2
[21] = test system: Rattus norvegicus; assay: Analgesic activity in Wistar rat assessed as reduction in acetic acid-induced abnormal writhing administered intraperitoneally 30 mins after substance P injection followed by acetic acid induction after 30 mins; type: functional, organism-based; outline: as §2
[22] = Inhibition of soyabean 5-LOX after 5 mins by spectrophotometric analysis; set-up: species or system Glycine max
[23] = Acute toxicity in Wistar rat assessed as induction of behavioural changes at 50 mg/kg, po administered as as single dose observed continuously during first 4 hrs followed by periodic monitoring for 24 hrs and subsequent observations at once or twice daily for 14 days; type: organism-based; details: in vivo
Outline: (§3)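 Rats of either sex were used, per OECD guidelines, housed four per cage at 22–24 °C with standard food and water. They were fasted 4 h before and 2 h after dosing. Compounds were given as a single oral dose, with an untreated control group. Animals were watched continuously for the first 4 h, then periodically to 24 h, then once or twice daily for 14 days.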

[24] = Acute toxicity in Wistar rat assessed as induction of irritation at 300 to 2000 mg/kg, po administered as as single dose observed continuously during 1 to 4 hrs; type: organism-based; details: in vivo; outline: as §3
[25] = Acute toxicity in Wistar rat assessed as induction of itching at 300 to 2000 mg/kg, po administered as as single dose observed continuously during 1 to 4 hrs; type: organism-based; details: in vivo; outline: as §3
[26] = Acute toxicity in Wistar rat assessed as induction of sneezing at 300 to 2000 mg/kg, po administered as as single dose observed continuously during 1 to 4 hrs; type: organism-based; details: in vivo; outline: as §3
[27] = Cardiotoxicity in Wistar rat assessed as effect on myocardium at 2000 mg/kg, po administered as as single dose observed continuously during first 4 hrs followed by periodic monitoring for 24 hrs and subsequent observations at once or twice daily for 14 days by hematoxylin and eosin staining-based assay; type: toxicity, organism-based; details: in vivo
[28] = Hepatotoxicity in Wistar rat assessed as effect on liver at 2000 mg/kg, po administered as as single dose observed continuously during first 4 hrs followed by periodic monitoring for 24 hrs and subsequent observations at once or twice daily for 14 days by hematoxylin and eosin staining-based assay; type: toxicity, organism-based; details: in vivo
[29] = Renal toxicity in Wistar rat assessed as effect on kidney at 2000 mg/kg, po administered as as single dose observed continuously during first 4 hrs followed by periodic monitoring for 24 hrs and subsequent observations at once or twice daily for 14 days by hematoxylin and eosin staining-based assay; type: organism-based; details: in vivo
[30] = Acute toxicity in Wistar rat assessed as induction of behavioural changes at 50 to 2000 mg/kg, po administered as as single dose observed continuously during first 4 hrs followed by periodic monitoring for 24 hrs and subsequent observations at once or twice daily for 14 days; details: in vivo

Compound | inhibition [1] | Activity [2] | Activity [3] | IC50 [4] | IC50 [5] | inhibition [15] | inhibition (INH) [16] | Activity [17] | Activity [18] | Activity [19] | other results
CC(=O)N1N=C(c2cc3ccccc3oc2=O)CC1c1ccc(Cl)cc1 (stereo not drawn) | Dose-dependent effect | Dose-dependent effect | Active |  |  |  |  |  |  |  | 
COc1cc(C2CC(c3cc4ccccc4oc3=O)=NN2C(C)=O)cc(OC)c1OC (stereo not drawn) | Dose-dependent effect | Dose-dependent effect | Active | > 30 µM | 4.35 µM |  |  |  |  |  | 
COc1ccccc1C1CC(c2cc3ccccc3oc2=O)=NN1C(C)=O (stereo not drawn) | Dose-dependent effect | Dose-dependent effect | Active | > 30 µM | 4.37 µM |  |  |  |  |  | 
COc1ccc(C2CC(c3cc4ccccc4oc3=O)=NN2C(C)=O)cc1 (stereo not drawn) | Dose-dependent effect | Dose-dependent effect | Active | 22.4 µM | 0.41 µM | Tde | 67.39% | Active | Active | Active | inhibition [6]: 70%; inhibition at 10 µg/mL [7]: 60%; inhibition at 25 µg/mL [8]: 63%; inhibition at 50 µg/mL [9]: 67%; inhibition at 100 µg/mL [10]: 69%; inhibition at 10 µg/mL [11]: 62%; inhibition at 25 µg/mL [12]: 63%; inhibition at 50 µg/mL [13]: 67%; inhibition at 100 µg/mL [14]: 68%; Activity [20]: 70.5%; Activity [21]: inactive; IC50 [22]: 12 µM; Activity [23]: Non-Toxic; Activity [24]: Toxic; Activity [25]: Toxic; Activity [26]: Toxic; Activity [27]: Non-Toxic; Activity [28]: Non-Toxic; Activity [29]: Non-Toxic; Activity [30]: Non-Toxic
CC(=O)N1N=C(c2cc3ccccc3oc2=O)CC1c1ccc([N+](=O)[O-])cc1 (stereo not drawn) | Dose-dependent effect | Dose-dependent effect | Active | 16.2 µM | 1.79 µM | Tde | 52.17% | Active | Active | Active | 
Cc1ccc(-c2ncc(Cl)cc2-c2ccc(S(C)(=O)=O)cc2)cn1 [ETORICOXIB] |  |  |  | > 30 µM | 0.23 µM |  |  |  |  |  | inhibition at 10 µg/mL [7]: 65%; inhibition at 25 µg/mL [8]: 73%; inhibition at 50 µg/mL [9]: 78%; inhibition at 100 µg/mL [10]: 76%; inhibition at 10 µg/mL [11]: 52%; inhibition at 25 µg/mL [12]: 62%; inhibition at 50 µg/mL [13]: 66%; inhibition at 100 µg/mL [14]: 69%; inhibition [16]: Active; Activity [20]: 57.6%
CC(=O)N1N=C(c2cc3ccccc3oc2=O)CC1c1ccccc1 (stereo not drawn) | Dose-dependent effect | Dose-dependent effect | Active |  |  |  |  |  |  |  | 
CC(=O)N1N=C(c2cc3ccccc3oc2=O)CC1c1ccc(O)cc1 (stereo not drawn) | Dose-dependent effect | Dose-dependent effect | Active | 20 µM | 2.39 µM | Tde | 55.43% | Active | Active | Active | 

From ChEMBL document CHEMBL4480366, “Rationally synthesized coumarin based pyrazolines ameliorate carrageenan induced inflammation through COX-2/pro-inflammatory cytokine inhibition” (Medchemcomm, 2019)
